These results are taken from ChEMBL document CHEMBL4033795, “Design, Synthesis, and Structure-Activity Relationship Study of 2-Oxo-3,4-dihydropyrimido[4,5- d]pyrimidines as New Colony Stimulating Factor 1 Receptor (CSF1R) Kinase Inhibitors” (J Med Chem, 2018).

In data set [1] the target is Epidermal growth factor receptor (Homo sapiens, UniProt P00533). Nature of the data set: Inhibition of recombinant human wild type GST-tagged EGFR cytoplasmic domain (668 to 1210 residues) expressed in baculovirus using tyr4 peptide as substrate after 1 hr by FRET-based Z'-Lyte assay.
Data set [2] relates to Rattus norvegicus. Nature of the data set: AUC (0 to infinity) in Sprague-Dawley rat at 25 mg/kg administered via oral gavage measured up to 72 hrs by LC/MS analysis. On the set-up: dose 25 mg/kg, route oral, time infinity. The format is ADME, organism-based. Conditions: in vivo. The essentials:
(§1)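 Male Sprague-Dawley rats, 4–6 weeks old, acclimatised 1 week, were dosed iv at 5 mg/kg or by oral gavage at 25 mg/kg. Vehicle was 2% DMSO, 4% EtOH, 4% castor oil, 90% H2O. Blood was drawn by orbital sinus puncture from 2 min to 72 h into heparinized tubes. Plasma was assayed by LC/MS with propranolol as internal standard. Three animals per group.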

Data set [3] has as its target Ephrin type-A receptor 1 (Homo sapiens) (UniProt P21709). Nature of the data set: Inhibition of recombinant human EPHA1 (V588 to I913 residues) expressed in bacterial expression system at 100 nM by KINOMEscan assay relative to control.
For data set [4], the system named is RAW264.7. Briefly: Inhibition of protumorigenic potential of mouse RAW264.7 cells assessed as abrogation of human LNCAP cell growth enhancement of macrophages co-cultured for 48 hrs by CCK8 assay. The format is functional, cell-based. The essentials:
(§2)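 LNCaP cells, (2−4) × 10^5, were seeded in the lower transwell chamber. After 2 h, (1−2) × 10^6 RAW264.7 cells were added in a 0.4 μm insert. Compound at 0.016–2.0 μM was added to the top chamber and cells were cocultured 48 h at 37 °C. LNCaP cells were then imaged and counted by CCK8. Run three times, each in triplicate.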
In general terms: Tetrazolium dyes change colour on reduction, which living cells bring about.

For data set [5], the target named is Mast/stem cell growth factor receptor Kit (Homo sapiens, UniProt P10721). Briefly: Inhibition of recombinant cytoplasmic human His-tagged KIT expressed in baculovirus using […] peptide as substrate after 1 hr by FRET-based Z'-Lyte assay.
Sequence of Mast/stem cell growth factor receptor Kit (P10721 whole entry): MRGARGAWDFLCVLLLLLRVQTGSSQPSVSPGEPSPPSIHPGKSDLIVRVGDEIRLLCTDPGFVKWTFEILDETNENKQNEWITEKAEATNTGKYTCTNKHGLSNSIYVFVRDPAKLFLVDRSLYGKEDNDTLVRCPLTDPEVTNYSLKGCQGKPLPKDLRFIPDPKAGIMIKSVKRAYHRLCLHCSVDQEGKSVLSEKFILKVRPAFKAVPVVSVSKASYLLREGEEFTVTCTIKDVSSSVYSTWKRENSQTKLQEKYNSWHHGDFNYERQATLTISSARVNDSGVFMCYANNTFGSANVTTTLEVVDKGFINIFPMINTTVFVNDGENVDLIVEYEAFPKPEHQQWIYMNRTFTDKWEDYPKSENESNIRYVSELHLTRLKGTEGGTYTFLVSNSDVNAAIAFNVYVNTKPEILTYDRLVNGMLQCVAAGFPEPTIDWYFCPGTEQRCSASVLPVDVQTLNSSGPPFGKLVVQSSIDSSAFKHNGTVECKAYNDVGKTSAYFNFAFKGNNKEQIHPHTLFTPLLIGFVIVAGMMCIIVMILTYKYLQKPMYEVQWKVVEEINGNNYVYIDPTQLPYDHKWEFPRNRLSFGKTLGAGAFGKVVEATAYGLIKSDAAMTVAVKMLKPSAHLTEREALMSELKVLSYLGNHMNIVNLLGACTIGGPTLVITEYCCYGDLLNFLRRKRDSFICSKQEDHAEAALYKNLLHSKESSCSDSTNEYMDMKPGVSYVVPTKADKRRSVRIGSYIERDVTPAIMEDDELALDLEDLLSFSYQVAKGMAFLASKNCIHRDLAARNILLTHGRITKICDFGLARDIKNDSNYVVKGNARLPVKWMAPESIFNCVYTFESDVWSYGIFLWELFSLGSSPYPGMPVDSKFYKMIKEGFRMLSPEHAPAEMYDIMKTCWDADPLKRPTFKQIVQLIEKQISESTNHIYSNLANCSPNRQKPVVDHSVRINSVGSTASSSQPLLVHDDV
Data set [6] concerns RAW264.7. Nature of the data set: Inhibition of protumorigenic potential of mouse RAW264.7 cells assessed as abrogation of human LNCAP cell growth enhancement of macrophages at 2 uM co-cultured for 48 hrs by CCK8 assay relative to control. The format is functional. The note with it: RAW264.7, 48 h. The essentials: as §2
Data set [7] deals with Cytoplasmic tyrosine-protein kinase BMX (Homo sapiens) (UniProt P51813). Nature of the data set: Inhibition of recombinant human BMX (M1 to H675 residues) expressed in bacterial expression system at 100 nM by KINOMEscan assay relative to control.
The target of data set [8] is Platelet-derived growth factor receptor alpha (Homo sapiens, UniProt P16234). Nature of the data set: Inhibition of recombinant cytoplasmic human GST-tagged PDGFRalpha expressed in baculovirus using poly (4:1 Glu, Tyr) peptide as substrate after 1 hr by ADP-Glo assay. On the technique in general: ADP-Glo first removes unused ATP, then detects ADP through luciferase.
Sequence of Platelet-derived growth factor receptor alpha (P16234 whole entry): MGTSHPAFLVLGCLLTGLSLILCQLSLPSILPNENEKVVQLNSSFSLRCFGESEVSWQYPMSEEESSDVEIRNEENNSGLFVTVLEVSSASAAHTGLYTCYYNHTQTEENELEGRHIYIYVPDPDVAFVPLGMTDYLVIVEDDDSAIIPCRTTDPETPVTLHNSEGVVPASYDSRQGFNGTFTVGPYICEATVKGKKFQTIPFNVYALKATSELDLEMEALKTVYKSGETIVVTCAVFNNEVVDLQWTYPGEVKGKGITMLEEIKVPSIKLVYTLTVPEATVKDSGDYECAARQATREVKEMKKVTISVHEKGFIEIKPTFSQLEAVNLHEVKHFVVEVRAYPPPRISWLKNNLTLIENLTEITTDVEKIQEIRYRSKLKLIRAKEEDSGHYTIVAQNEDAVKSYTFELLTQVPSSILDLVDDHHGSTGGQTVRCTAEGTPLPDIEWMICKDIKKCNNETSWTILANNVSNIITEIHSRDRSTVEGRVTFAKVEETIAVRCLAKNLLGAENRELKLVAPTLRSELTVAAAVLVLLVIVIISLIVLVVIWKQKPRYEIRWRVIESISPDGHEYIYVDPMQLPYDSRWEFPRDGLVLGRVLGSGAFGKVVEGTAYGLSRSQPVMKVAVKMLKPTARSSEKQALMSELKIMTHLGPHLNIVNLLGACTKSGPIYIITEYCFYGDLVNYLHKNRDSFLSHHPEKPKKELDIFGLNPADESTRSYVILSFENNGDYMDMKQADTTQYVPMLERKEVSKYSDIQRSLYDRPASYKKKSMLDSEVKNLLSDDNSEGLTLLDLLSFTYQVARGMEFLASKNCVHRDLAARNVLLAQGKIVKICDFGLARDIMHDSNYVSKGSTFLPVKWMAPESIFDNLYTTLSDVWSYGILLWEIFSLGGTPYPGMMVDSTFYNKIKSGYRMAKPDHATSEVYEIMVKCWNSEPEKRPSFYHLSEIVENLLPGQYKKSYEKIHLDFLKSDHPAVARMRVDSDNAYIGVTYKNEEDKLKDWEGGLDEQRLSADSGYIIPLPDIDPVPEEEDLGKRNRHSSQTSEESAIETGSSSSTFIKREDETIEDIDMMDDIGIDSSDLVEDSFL

For data set [9], the species on record is Homo sapiens. Nature of the data set: Selectivity ratio of IC50 for recombinant cytoplasmic human GST-tagged PDGFRalpha expressed in baculovirus to IC50 for recombinant human His-tagged CSF1R cytoplasmic domain (538 to 910 residues) expressed in baculovirus.
For data set [10], the target named is Fibroblast growth factor receptor 1 (Homo sapiens, UniProt P11362). Briefly: Inhibition of cytoplasmic recombinant human His-tagged FGFR1 (308 to 731 residues) expressed in baculovirus using tyr4 peptide as substrate after 1 hr by FRET-based Z'-Lyte assay.
Sequence of Fibroblast growth factor receptor 1 (P11362 whole entry, the tested form may be a part): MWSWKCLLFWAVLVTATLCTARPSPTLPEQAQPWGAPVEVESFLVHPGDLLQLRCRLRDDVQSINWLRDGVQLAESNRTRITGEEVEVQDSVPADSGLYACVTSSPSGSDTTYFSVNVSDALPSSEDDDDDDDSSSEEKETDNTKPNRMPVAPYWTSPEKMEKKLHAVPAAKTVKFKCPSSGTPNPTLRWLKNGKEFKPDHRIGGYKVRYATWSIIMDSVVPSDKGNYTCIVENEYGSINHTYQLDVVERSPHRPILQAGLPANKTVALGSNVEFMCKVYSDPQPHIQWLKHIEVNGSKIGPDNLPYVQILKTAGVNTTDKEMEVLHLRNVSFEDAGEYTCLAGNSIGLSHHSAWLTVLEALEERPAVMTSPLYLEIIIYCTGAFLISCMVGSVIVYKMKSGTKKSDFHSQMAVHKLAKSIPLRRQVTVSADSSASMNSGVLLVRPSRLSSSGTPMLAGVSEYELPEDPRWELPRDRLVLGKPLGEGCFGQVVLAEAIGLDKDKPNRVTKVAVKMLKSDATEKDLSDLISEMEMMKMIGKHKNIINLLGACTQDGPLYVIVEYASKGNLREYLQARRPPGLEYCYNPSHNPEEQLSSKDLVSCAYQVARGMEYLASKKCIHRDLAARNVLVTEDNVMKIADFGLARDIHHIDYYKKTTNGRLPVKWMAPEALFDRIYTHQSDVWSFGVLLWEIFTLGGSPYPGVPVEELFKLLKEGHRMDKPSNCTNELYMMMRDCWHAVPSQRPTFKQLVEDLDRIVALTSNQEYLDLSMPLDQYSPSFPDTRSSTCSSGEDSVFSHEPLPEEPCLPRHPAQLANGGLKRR
Data set [11] relates to RAW264.7. Briefly: Antimigratory activity against mouse RAW264.7 cells assessed as inhibition of human LNCaP-MDV-CM mediated macrophage migration after 24 hrs by crystal violet staining based transwell assay. The data set is classed as functional, cell-based. In outline: (§3)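 RAW264.7 cells, (2−4) × 10^5, were placed serum-free in the upper insert of a transwell. The lower chamber held conditioned medium from LNCaP cells grown 48 h in 10% FBS RPMI 1640 with 10 μM MDV3100 or DMSO. Compound at 0.625–5.0 μM was added to the top chamber for 24 h at 37 °C. Migrated cells were fixed in methanol, stained with 0.25% crystal violet and counted in six random fields at 200×. Three independent experiments.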

Data set [12] relates to RAW264.7. Briefly: Inhibition of protumorigenic potential of mouse RAW264.7 cells assessed as abrogation of human LNCAP cell growth enhancement of macrophages at 0.08 uM co-cultured for 48 hrs by CCK8 assay relative to control. The data set is classed as functional. The note with it: RAW264.7, 48 h. In outline:
as §2

A short description of data set [13]: Half life in Sprague-Dawley rat at 5 mg/kg, iv measured up to 72 hrs by LC/MS analysis. The format is ADME, organism-based. Conditions: in vivo. The essentials: as §1
Data set [14] deals with RAW264.7. Nature of the data set: Antimigratory activity against mouse RAW264.7 cells assessed as inhibition of human LNCaP-MDV-CM mediated macrophage migration at 5 uM after 24 hrs by crystal violet staining based transwell assay relative to control. The format is functional. Conditions: RAW264.7, 24 h. In outline:
as §3

Data set [15] has as its system RAW264.7. Nature of the data set: Antimigratory activity against mouse RAW264.7 cells assessed as inhibition of human LNCaP-MDV-CM mediated macrophage migration at 0.625 uM after 24 hrs by crystal violet staining based transwell assay relative to control. The data set is classed as functional. Conditions: RAW264.7, 24 h. The essentials:
as §3

Data set [16] is described as follows: Cmax in Sprague-Dawley rat at 25 mg/kg administered via oral gavage measured up to 72 hrs by LC/MS analysis. Conditions: in vivo. The data set is classed as ADME, organism-based. On the set-up: dose 25 mg/kg, route oral. In outline:
as §1

Data set [17] concerns RAW264.7. Nature of the data set: Antimigratory activity against mouse RAW264.7 cells assessed as inhibition of human LNCaP-MDV-CM mediated macrophage migration at 1.25 uM after 24 hrs by crystal violet staining based transwell assay relative to control. The format is functional. The note with it: RAW264.7, 24 h. The essentials: as §3
Data set [18] has as its system RAW264.7. Nature of the data set: Downregulation of MMP9 mRNA expression in mouse RAW264.7 cells after 48 hrs by qRT-PCR analysis relative to DMSO. The data set is classed as functional, cell-based. The essentials: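 RAW264.7 macrophages were treated 48 h with compound at 0.08, 0.4 or 2.0 μM, or DMSO vehicle. Total RNA was extracted with TRIzol and transcripts were quantified by qRT-PCR using gene-specific primers. Run three times, each in triplicate.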
In general terms: Real-time PCR tracks product formation cycle by cycle.

Data set [19] addresses Fibroblast growth factor receptor 2 (Homo sapiens, UniProt P21802). Briefly: Inhibition of cytoplasmic recombinant human His-tagged FGFR2 (403 to 822 residues) expressed in baculovirus using tyr4 peptide as substrate after 1 hr by FRET-based Z'-Lyte assay.
Data set [20] has as its target Receptor-type tyrosine-protein kinase FLT3 (Homo sapiens, UniProt P36888). Nature of the data set: Inhibition of recombinant human His-tagged FLT3 (564 to 958 residues) expressed in baculovirus using poly (Glu,Tyr) as substrate after 2 hrs by PK-Light ATP assay.
In data set [21] the target is Proto-oncogene tyrosine-protein kinase receptor Ret (Homo sapiens) (UniProt P07949). Nature of the data set: Inhibition of human RET (E713 to D1014 residues) expressed in bacterial expression system at 100 nM by KINOMEscan assay relative to control.
Sequence of Proto-oncogene tyrosine-protein kinase receptor Ret (Homo sapiens) (P07949 whole entry, the tested form may be a part): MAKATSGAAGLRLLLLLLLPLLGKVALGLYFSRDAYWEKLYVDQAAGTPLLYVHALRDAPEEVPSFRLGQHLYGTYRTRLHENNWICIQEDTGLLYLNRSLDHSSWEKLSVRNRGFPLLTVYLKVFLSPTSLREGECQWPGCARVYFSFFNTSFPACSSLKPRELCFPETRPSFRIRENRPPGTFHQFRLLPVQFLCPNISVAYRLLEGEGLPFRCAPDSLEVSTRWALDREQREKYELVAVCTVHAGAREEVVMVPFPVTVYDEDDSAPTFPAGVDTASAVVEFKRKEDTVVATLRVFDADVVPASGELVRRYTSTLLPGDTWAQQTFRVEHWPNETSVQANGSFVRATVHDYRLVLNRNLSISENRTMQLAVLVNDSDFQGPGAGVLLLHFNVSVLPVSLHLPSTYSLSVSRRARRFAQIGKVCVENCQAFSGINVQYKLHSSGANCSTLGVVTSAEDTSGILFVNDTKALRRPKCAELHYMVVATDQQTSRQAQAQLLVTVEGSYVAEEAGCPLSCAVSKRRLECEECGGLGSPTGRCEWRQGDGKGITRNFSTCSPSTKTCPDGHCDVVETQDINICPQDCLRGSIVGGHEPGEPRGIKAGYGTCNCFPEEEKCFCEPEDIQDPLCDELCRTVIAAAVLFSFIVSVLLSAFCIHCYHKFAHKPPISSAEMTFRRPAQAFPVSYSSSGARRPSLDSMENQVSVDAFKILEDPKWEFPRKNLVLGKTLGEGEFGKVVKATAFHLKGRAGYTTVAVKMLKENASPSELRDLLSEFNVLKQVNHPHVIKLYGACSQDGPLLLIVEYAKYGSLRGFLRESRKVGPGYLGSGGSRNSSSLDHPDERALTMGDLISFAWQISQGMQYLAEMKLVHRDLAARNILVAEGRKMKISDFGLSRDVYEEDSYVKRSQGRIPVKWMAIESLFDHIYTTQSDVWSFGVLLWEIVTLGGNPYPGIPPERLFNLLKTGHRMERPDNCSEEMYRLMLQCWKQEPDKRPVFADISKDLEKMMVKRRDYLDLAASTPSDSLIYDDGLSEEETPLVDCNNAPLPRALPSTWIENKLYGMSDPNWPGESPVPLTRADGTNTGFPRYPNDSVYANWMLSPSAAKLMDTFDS
Data set [22] relates to RAW264.7. Nature of the data set: Inhibition of protumorigenic potential of mouse RAW264.7 cells assessed as abrogation of human LNCAP cell growth enhancement of macrophages at 0.016 uM co-cultured for 48 hrs by CCK8 assay relative to control. The data set is classed as functional. The note with it: RAW264.7, 48 h. In outline: as §2
Data set [23] in a line: Half life in Sprague-Dawley rat at 25 mg/kg administered via oral gavage measured up to 72 hrs by LC/MS analysis. The data set is classed as ADME, organism-based. Conditions: in vivo. In outline: as §1
A short description of data set [24]: Oral bioavailability in Sprague-Dawley rat at 25 mg/kg administered via gavage measured up to 72 hrs by LC/MS analysis. The format is ADME, organism-based. Conditions: in vivo. In outline: as §1

Each structure is given as a SMILES string.

Sequence of Ephrin type-A receptor 1 (Homo sapiens) (P21709 whole entry, the tested form may be a part): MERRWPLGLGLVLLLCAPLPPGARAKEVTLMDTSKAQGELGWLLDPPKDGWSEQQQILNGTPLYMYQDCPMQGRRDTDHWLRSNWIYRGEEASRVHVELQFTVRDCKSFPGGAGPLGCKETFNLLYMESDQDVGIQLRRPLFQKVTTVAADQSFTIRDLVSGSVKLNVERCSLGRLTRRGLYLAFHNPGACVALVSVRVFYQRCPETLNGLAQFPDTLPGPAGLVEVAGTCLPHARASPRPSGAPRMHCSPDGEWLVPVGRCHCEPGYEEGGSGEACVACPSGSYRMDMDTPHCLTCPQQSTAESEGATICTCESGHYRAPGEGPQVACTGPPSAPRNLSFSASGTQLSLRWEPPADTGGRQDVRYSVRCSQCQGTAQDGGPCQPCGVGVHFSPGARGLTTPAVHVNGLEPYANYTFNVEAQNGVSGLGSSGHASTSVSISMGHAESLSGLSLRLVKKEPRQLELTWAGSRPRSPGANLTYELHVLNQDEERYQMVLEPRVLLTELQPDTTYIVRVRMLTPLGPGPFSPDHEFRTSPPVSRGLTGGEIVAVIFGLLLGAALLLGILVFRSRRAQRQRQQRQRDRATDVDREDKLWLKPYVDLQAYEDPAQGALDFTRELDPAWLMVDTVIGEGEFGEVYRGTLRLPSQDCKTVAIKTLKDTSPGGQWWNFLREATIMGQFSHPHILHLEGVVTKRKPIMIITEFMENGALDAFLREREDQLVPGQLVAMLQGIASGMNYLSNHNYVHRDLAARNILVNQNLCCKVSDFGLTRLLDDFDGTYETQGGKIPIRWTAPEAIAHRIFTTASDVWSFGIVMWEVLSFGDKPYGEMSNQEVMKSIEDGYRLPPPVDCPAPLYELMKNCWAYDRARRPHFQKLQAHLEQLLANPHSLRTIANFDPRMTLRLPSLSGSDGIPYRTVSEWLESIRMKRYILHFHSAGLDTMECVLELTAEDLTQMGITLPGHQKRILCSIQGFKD

A word on the IC50: it is the concentration needed to halve the response being measured. What is called AUC is the area under the concentration-time curve, a measure of exposure. Lower therefore signals less exposure. Broadly, the inhibition is how much of the control response was suppressed. By half-life is commonly meant the time needed for the level to fall by half in the phase considered. A higher half-life goes with slow loss. The Cmax is the maximum level reached in the sampled fluid or tissue. One may read the bioavailability as the share of a dose that reaches the circulation, judged against a reference dose that is usually intravenous. The low end stands for poor availability, the high end for good availability. As for `CCC(=O)N1CC[C@H](N2C(=O)N(c3cc(OC)ccc3Cl)Cc3cnc(Nc4ccc(N5CCN(C6COC6)CC5)c(C)c4)nc32)C1`, the IC50 in data set [1] was 360 nM; in [5], 30 nM; in data set [8], 74 nM; in [10] it was 10 nM; in data set [19], 27 nM; in data set [20] it was 37 nM. The AUC in data set [2] is 6462 ng·h/mL. The inhibition in data set [3] was greater than 90%; in data set [4] it was “Dose-dependent effect”; in data set [7], greater than 90%; in data set [11] it was “Dose-dependent effect”; in [21] it was greater than 90%. Also, the inhibition at 2 µM in data set [6] was found to be 94.6%. Further, the Ratio IC50 in data set [9] fell in the range of 10 to 35. Besides, the inhibition at 0.08 µM in data set [12] turned out to be 70%. Besides, the half-life in data set [13] and in [23] was 1.08 h each time. The inhibition at 5 µM in data set [14] turned out to be 90.7%. In addition, the inhibition at 0.625 µM in data set [15] was 44.5%. The compound also displayed a Cmax in data set [16] of 2520 ng/mL. Also, in data set [17], the inhibition at 1.25 µM worked out at 52.7%. In addition, the Activity result in data set [18] is “Dose-dependent effect”. Besides, in data set [22], the inhibition at 0.016 µM was 63.4%. The same compound registered a bioavailability in data set [24] of 44.4%.
